Data taken from ChEMBL document CHEMBL1123309, “Esters and lactones of phenolic amino carboxylic acids: prodrugs for iron chelation” (J Med Chem, 1986).
Values joined by “and” are separate entries in the source; they are usually repeats but may differ in a detail not shown here. Equal values may be shown once.

Experiments:
Rattus norvegicus [1] = experiment: Percent change in iron levels was determined in feces using iron overload rat model where the route of administration is Intraperitoneal; format: functional
Mus musculus [2] = experiment: BDF1 male mice were administered with 200 mg/kg intraperitoneally and percent change in iron levels was determined in Spleen; format: functional; settings: route intraperitoneal
How it was run: (§1)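 Male BDF1 mice made iron-overloaded by transfusion of washed, heat-treated (50 °C, 30 min) canine red cells. Dosing began 2 days after the last transfusion, once daily for 7 days, in distilled water or 2% Polysorbate 80 suspension. Daily group urine was collected. Pooled feces were digested in 1 N HCl (90 °C, 30 min). Liver and spleen were homogenized in saline. Iron was measured by atomic absorption and expressed as % change vs transfused controls.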

Mus musculus [3] = experiment: BDF1 male mice were administered reduced to 100 mg/kg on day 4 intraperitoneally and percent change in iron levels was determined in Liver; format: functional; settings: route oral, in the assay text read “orally” for “intraperitoneally”; how it was run: as §1
[4] = Compound was evaluated for lethal dose after intraperitoneal administration using iron overload rat model; format: toxicity, organism-based; settings: in vivo, ip
Mus musculus [5] = experiment: BDF1 male mice were administered with 200 mg/kg intraperitoneally and percent change in iron levels was determined in Feces; format: functional; settings: route intraperitoneal; how it was run: as §1
Rattus norvegicus [6] = experiment: Percent change in iron levels was determined in urine using iron overload rat model where the route of administration is Peroral; format: functional
Mus musculus [7] = experiment: BDF1 male mice were administered with 200 mg/kg intraperitoneally and number of survivors was determined out of 10 tested; format: functional; settings: route intraperitoneal, 200 mg/kg
How it was run: (§2)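 Male BDF1 mice were iron-loaded by transfusion of canine red cells. The cells were heparinised, washed twice in isotonic saline and heated at 50 °C for 30 min. Dosing started two days after the last transfusion, once daily for 7 consecutive days. Compounds were given in distilled water or as a fine aqueous suspension with Polysorbate 80 (2% final). Toxic signs were recorded daily and survivors counted per group.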

Mus musculus [8] = experiment: BDF1 male mice were administered reduced to 100 mg/kg on day 4 intraperitoneally and percent change in iron levels was determined in Spleen; format: functional; settings: route oral, in the assay text read “orally” for “intraperitoneally”; how it was run: as §1
Mus musculus [9] = experiment: BDF1 male mice were administered reduced to 100 mg/kg on day 4 intraperitoneally and percent change in iron levels was determined in Urine; format: functional; settings: route oral, in the assay text read “orally” for “intraperitoneally”; how it was run: as §1
Rattus norvegicus [10] = experiment: Percent change in iron levels was determined in urine using iron overload rat model where the route of administration is Intraperitoneal; format: functional
Mus musculus [11] = experiment: BDF1 male mice were administered with 200 mg/kg intraperitoneally and percent change in iron levels was determined in Urine; format: functional; settings: route intraperitoneal; how it was run: as §1
Mus musculus [12] = experiment: BDF1 male mice were administered reduced to 100 mg/kg on day 4 intraperitoneally and percent change in iron levels was determined in Feces; format: functional; settings: route oral, in the assay text read “orally” for “intraperitoneally”; how it was run: as §1
Rattus norvegicus [13] = experiment: Percent change in iron levels was determined in feces using iron overload rat model where the route of administration is Peroral; format: functional
Mus musculus [14] = experiment: BDF1 male mice were administered with 200 mg/kg orally and percent change in iron levels was determined in spleen; format: functional; settings: route oral; how it was run: as §1
Mus musculus [15] = experiment: BDF1 male mice were administered with 100 mg/kg orally and percent change in iron levels was determined in spleen; format: functional; settings: dose 400 mg/kg; route oral; in the assay text read “400 mg/kg” for “100 mg/kg”; how it was run: as §1
Mus musculus [16] = experiment: BDF1 male mice were administered with 50 mg/kg orally and percent change in iron levels was determined in spleen; format: functional; settings: dose 375 mg/kg; route intraperitoneal; in the assay text read “375 mg/kg intraperitoneally” for “50 mg/kg orally”
Mus musculus [17] = experiment: BDF1 male mice were administered with the compound and number of survivors was determined out of 10 tested at a dose 200 mg/kg peroral; format: functional; settings: route oral; how it was run: as §2
Mus musculus [18] = experiment: BDF1 male mice were administered with 200 mg/kg orally and percent change in iron levels was determined in Liver; format: functional; settings: route oral; how it was run: as §1
Mus musculus [19] = experiment: BDF1 male mice were administered with the compound and number of survivors was determined out of 10 tested at a dose 375 mg/kg intraperitoneal
Mus musculus [20] = experiment: BDF1 male mice were administered with 25 mg/kg orally and percent change in iron levels was determined in spleen; format: functional; settings: dose 200 mg/kg; route intraperitoneal; in the assay text read “200 mg/kg intraperitoneally” for “25 mg/kg orally”
Mus musculus [21] = experiment: BDF1 male mice were administered with 200 mg/kg orally and percent change in iron levels was determined in Urine; format: functional; settings: route oral; how it was run: as §1
Mus musculus [22] = experiment: BDF1 male mice were administered with the compound and number of survivors was determined out of 10 tested at a dose 400 mg/kg peroral; format: functional; settings: route oral; how it was run: as §2
Mus musculus [23] = experiment: BDF1 male mice were administered with 200 mg/kg orally and percent change in iron levels was determined in Feces; format: functional; settings: route oral; how it was run: as §1

O=C(O)CN(CCN(CC(=O)O)Cc1ccccc1O)Cc1ccccc1O
Iron change (Rattus norvegicus [1]): 195%
Iron change (Mus musculus [2]): -5%
Iron change (Mus musculus [3]): -3%
LD50 [4]: ≥ 800 mg/kg
Iron change (Mus musculus [5]): 38%
Iron change (Rattus norvegicus [6]): 40%
No. of survivors (Mus musculus [7]): 10 and 9
Iron change (Mus musculus [8]): -9%
Iron change (Mus musculus [9]): 14%
Iron change (Rattus norvegicus [10]): 196%
Iron change (Mus musculus [11]): 50%
Iron change (Mus musculus [12]): -7%
Iron change (Rattus norvegicus [13]): 53%

COC(=O)CN(CCN(CC(=O)OC)Cc1ccccc1OC(C)=O)Cc1ccccc1OC(C)=O [DIMETHYL ESTER]
Iron change (Mus musculus [14]): -13%
Iron change (Mus musculus [15]): -46%
Iron change (Mus musculus [16]): -5%
No. of survivors (Mus musculus [17]): 10
Iron change (Mus musculus [18]): -40%
No. of survivors (Mus musculus [19]): 10
Iron change (Mus musculus [20]): -22%
Iron change (Mus musculus [21]): 138%
No. of survivors (Mus musculus [22]): 6
Iron change (Mus musculus [23]): -41%
